The sample as a whole holds a higher share of hits than the screen did.
IDH1 R132H inh: IDH1 R132H (human) inhibition; O75874; IDH1 R132H reductase, diaphorase/resazurin fluorescence, 60 min; inhibition, % at 10 µM; 70,000 compounds, 0.18% hits; AID 624101; in the data active means inhibition above about 34%; inconclusive means no clear call, values can overlap the other calls; inactive means below about 11%;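 further: 0% = DMSO and 100% = no enzyme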
Target sequence (O75874 whole entry R132H): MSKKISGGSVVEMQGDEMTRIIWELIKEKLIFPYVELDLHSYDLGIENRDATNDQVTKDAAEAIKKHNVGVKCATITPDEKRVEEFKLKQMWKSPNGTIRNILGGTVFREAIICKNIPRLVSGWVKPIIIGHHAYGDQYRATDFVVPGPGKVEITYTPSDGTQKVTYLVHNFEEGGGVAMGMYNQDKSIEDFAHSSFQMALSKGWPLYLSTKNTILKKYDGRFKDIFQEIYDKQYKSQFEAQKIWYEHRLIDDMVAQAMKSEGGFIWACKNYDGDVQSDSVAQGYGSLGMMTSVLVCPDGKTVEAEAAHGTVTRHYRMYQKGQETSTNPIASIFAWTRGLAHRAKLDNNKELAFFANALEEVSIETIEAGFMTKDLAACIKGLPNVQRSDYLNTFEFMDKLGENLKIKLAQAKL
KDM4C inh: blocks human GASC-1 (KDM4C) demethylase activity; Q9H3R0; GST-KDM4C 2-372, H3K9me3 peptide, LANCE TR-FRET; inhibition, % at 12.5 µM; 96,000 compounds, 0.15% hits; AID 720574;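 active means mean replicate inhibition above about 25%, with at least 55% of replicates also reaching it, limit read from the data, passing the limit was not always enough; inconclusive means only one of those two conditions met; inactive means neither condition met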
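Material: GST-tagged GASC-1 (JMJD2C) catalytic fragment, aa 2-372 / Quantity: enzyme final amount 10 nM / Medium: HEPES buffer, pH 7.5, plus ascorbate / Doses: one test concentration per compound / Incubation: 30 min reaction, 60 min detection, RT / Measured by: LANCE TR-FRET / Read-out: inhibition from TR-FRET ratio decrease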
T cruzi growth-1: inhibitors of T. cruzi proliferation; 77,000 compounds, 5.9% hits; T. cruzi beta-gal in NIH3T3, GalScreen luminescence, 90 h; inhibition, % at 8.34 µM;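 active means mean inhibition above about 93%, with at least 55% of replicates each passing it, limit read from the data, passing the limit was not always enough; inconclusive means only one of those two conditions holds; inactive means neither condition holds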
T cruzi growth-2: Trypanosoma cruzi proliferation inhibition. 5,600 compounds, 72% hits. shares compounds with T cruzi growth-1. T. cruzi beta-gal in NIH3T3, GalScreen luminescence, 90 h. inhibition, % at 8.35 µM. AID 651739;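 active means mean replicate inhibition above about 95% and at least 55% of replicates individually reaching it, limit read from the data; inconclusive means only one of the two criteria is met; inactive means neither criterion is met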
T cruzi growth-3: inhibitors of T. cruzi proliferation | shares compounds with T cruzi growth-1 | 5,600 compounds, 21% hits | T. cruzi beta-gal in NIH3T3, GalScreen luminescence, 90 h | inhibition, % at 2.09 µM | AID 651740;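 active means mean inhibition above about 95%, with at least 55% of replicates also reaching it, limit read from the data; inconclusive means meets just one of the two conditions; inactive means meets neither condition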;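 further: plate controls were neutral control median for no effect and positive control median for full effect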
NIH3T3 tox: NIH/3T3 (mouse) viability loss. shares compounds with T cruzi growth-1. NIH/3T3 viability, CellTiter-Glo ATP luminescence, 90 h. cytotoxicity (signal decrease), % at 8.35 µM. 5,600 compounds, 14% hits. AID 651742;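 active means mean signal decrease across replicates above about 35% based on untreated-well scatter, with enough replicates individually passing, limit read from the data; inconclusive means no rule stated though some were filed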;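 further: 0% = median of neutral control wells and 100% = median of positive control wells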
3T3 cytotox 2: NIH/3T3 (mouse) viability loss; shares compounds with T cruzi growth-1; AID 651744; NIH/3T3 viability, CellTiter-Glo ATP luminescence, 90 h; inhibition, % at 24.9 µM; 5,600 compounds, 56% hits;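 active means mean loss of cell viability signal at or above a set limit, and enough replicates individually reaching it; inconclusive means meets only the mean limit or only the replicate share; inactive means meets neither condition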;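 further: 0% = median of neutral control wells and 100% = median of positive control wells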
* = called active by the depositor; u = inconclusive; x = not tested or not shown.

SMILES	IDH1 R132H inh	KDM4C inh	T cruzi growth-1	T cruzi growth-2	T cruzi growth-3	NIH3T3 tox	3T3 cytotox 2
N#C[C@@H]1N[C@H](CO)[C@H]1c1ccc(-c2ccccc2F)cc1	x	0.7	101.6*	52.8	32.9	-2.7	17.3
O=C(CN1C(=O)c2ccccc2S1(=O)=O)Nc1cc(C(F)(F)F)ccc1Cl	-0.5	x	x	x	x	x	x
N#C[C@H]1[C@@H](c2ccc(C#CC3CCCCC3)cc2)[C@@H](CO)N1S(=O)(=O)c1ccccc1	0.2	-4.0	88.1	x	x	x	x
C[C@H](CO)N1C[C@H](C)[C@@H](CN(C)CC2CCOCC2)Oc2cc(C#Cc3ccccc3F)ccc2S1(=O)=O	1.9	2.6	121.6*	99.3*	103.0*	-25.1	43.3*
C[C@H]1CN([C@@H](C)CO)S(=O)(=O)c2ccc(C#Cc3ccccc3F)cc2O[C@H]1CN(C)CC1CCOCC1	-1.3	1.0	x	x	x	x	x
O=C(CSc1nnc(-c2ccc(Cl)cc2)o1)Nc1cc(C(F)(F)F)ccc1Cl	0.8	x	x	x	x	x	x
COc1ccc(OCC(=O)Nc2cc(-c3nnc(OC)c4ccccc34)ccc2N2CCCCC2)cc1	0.1	x	x	x	x	x	x
CCCN(C)C[C@@H]1Oc2cc(C#Cc3ccc(OC)cc3)ccc2S(=O)(=O)N([C@@H](C)CO)C[C@@H]1C	0.4	-3.5	u	110.1*	85.5	43.4*	103.9*
CCC(=O)N(C)C[C@H]1[C@H](c2ccc(-c3cccnc3)cc2)[C@@H](CO)N1C(C)=O	x	0.5	54.7	x	x	x	x
OC[C@H]1[C@H](c2ccc(-c3ccccc3)cc2)[C@H]2CN(CCC(F)(F)F)CCCCN21	x	0.5	83.7	x	x	x	x
CC(C)NC(=O)Nc1ccc2c(c1)C(=O)N([C@@H](C)CO)C[C@@H](C)[C@H](CN(C)C(=O)Nc1ccc(F)cc1)OCCCC[C@@H](C)O2	x	-0.4	20.1	x	x	x	x
Cc1c(Br)c([N+](=O)[O-])nn1CC(=O)Nc1ccc(C#N)cc1	0.4	x	x	x	x	x	x
C[C@H]1CCCCO[C@H](CN(C)S(=O)(=O)c2ccc(Cl)cc2)[C@@H](C)CN([C@@H](C)CO)C(=O)c2cc(NC(=O)CCC(F)(F)F)ccc2O1	4.1	-1.8	105.5*	102.8*	70.4	-0.1	18.6
C[C@H]1CN([C@@H](C)CO)S(=O)(=O)c2ccc(-c3ccc(C#N)cc3)cc2O[C@H]1CN(C)C(=O)Nc1cc(F)ccc1F	6.2	0.4	122.1*	102.2*	67.0	30.1	83.5*
CCCC#Cc1ccc([C@@H]2[C@@H](CO)N3CCCCN(Cc4cncnc4)C[C@@H]23)cc1	x	-1.0	61.0	x	x	x	x
Cc1cc(Br)ccc1NC(=O)CSc1ncn(-c2ccccc2)n1	0.4	x	x	x	x	x	x
CCCC#Cc1ccc([C@@H]2[C@@H](C#N)N(C(=O)C3CCCCC3)[C@@H]2CO)cc1	x	0.0	103.4*	99.6*	91.2	2.4	14.1
N#Cc1cccc(-c2ccc3c(c2)[C@H]2[C@H](CCN2S(=O)(=O)c2cccc(F)c2)[C@@H](CO)N3)c1	x	-1.0	u	105.9*	48.3	46.0*	51.2*
COc1ccccc1-c1ccc([C@H]2[C@@H](CO)N3CCCCN(C(=O)CN4CCOCC4)C[C@H]23)cc1	x	1.8	61.8	x	x	x	x
COCCNC(=O)C[C@H]1CC[C@@H]2[C@H](COc3ccc(NC(C)=O)cc3C(=O)N2C)O1	x	0.5	101.1*	13.3	-38.1	4.6	6.6
Cc1c(CO)c2ccccc2n1Cc1ccccc1C#N	-0.1	x	x	x	x	x	x
C[C@@H]1CCCCO[C@@H](CN(C)Cc2ccc(Cl)c(Cl)c2)[C@H](C)CN([C@H](C)CO)C(=O)c2cc(NC(=O)c3ccccc3)ccc2O1	x	-0.1	x	x	x	x	x
CC(=O)c1cccc(NC(=O)CN(C)S(=O)(=O)c2ccc(F)cc2)c1	-0.1	x	x	x	x	x	x
C[C@H](CO)N1C[C@H](C)[C@@H](CN(C)Cc2ccc(-c3ccccc3)cc2)Oc2ccc(NC(=O)C3CC3)cc2C1=O	-0.2	-0.8	21.6	x	x	x	x
O=C(C[C@H]1CC[C@H]2[C@@H](COC[C@H](O)CN2CCC(F)(F)F)O1)NCc1ccc(Oc2ccccc2)cc1	x	0.4	108.2*	104.0*	25.8	9.5	17.4
SMILES	IDH1 R132H inh	KDM4C inh	T cruzi growth-1	T cruzi growth-2	T cruzi growth-3	NIH3T3 tox	3T3 cytotox 2
COc1ccccc1CNC(=O)C[C@H]1C[C@H]2c3cc(NC(=O)NC4CCCC4)ccc3O[C@H]2[C@H](CO)O1	1.7	0.7	109.4*	107.7*	28.1	-4.7	9.4
C[C@@H]1CN([C@H](C)CO)S(=O)(=O)c2ccc(C3=CCCCC3)cc2O[C@@H]1CN(C)Cc1ccccc1	1.9	-0.7	125.0*	96.8*	102.1*	25.7	104.9*
C/C(=C\C(=O)O)CCC1C(C)(O)CCC2C(C)(CO)CCCC12C (stereo unspecified)	1.9	x	x	x	x	x	x
CCc1ccccc1NC(=O)CSc1nnc(-c2cccc(OC)c2)n1C	0.2	x	x	x	x	x	x
CN(CCO)S(=O)(=O)c1cccc(C(=O)O)c1	1.6	x	x	x	x	x	x
C[C@H]1CN([C@@H](C)CO)C(=O)c2cc(NC(=O)Cc3cn(C)c4ccccc34)ccc2O[C@H]1CN(C)Cc1ccc(Oc2ccccc2)cc1	x	-3.8	66.4	x	x	x	x
CC(C)C#Cc1ccc([C@@H]2[C@H]3CN(C(=O)Nc4ccccc4)CCCCN3[C@H]2CO)cc1	x	-0.8	u	86.6	94.5	88.1*	105.9*
CCCN(C)C[C@H]1Oc2cc(C#CC3CCCCC3)ccc2S(=O)(=O)N([C@@H](C)CO)C[C@@H]1C	0.4	-1.4	57.9	x	x	x	x
Cc1cc(C(=O)Nc2cccc3c2O[C@H](CN(C)Cc2ccc(C(=O)Nc4ccccc4N)cc2)[C@@H](C)CN([C@H](C)CO)C3=O)n(C)n1	x	17.3	97.7	x	x	x	x
CN(C)C(=O)C[C@H]1CC[C@H](NC(=O)C2CCOCC2)[C@H](CO)O1	-0.4	0.9	-40.4	x	x	x	x
NC(=O)C(Cc1ccccc1)NS(=O)(=O)c1ccc2oc3ccccc3c2c1 (stereo unspecified)	-0.1	x	x	x	x	x	x
N#Cc1cccc(-c2ccc([C@H]3[C@H]4CN(C(=O)Nc5ccc(F)cc5)CCCCN4[C@H]3CO)cc2)c1	x	-0.4	100.2*	101.3*	30.6	4.9	15.2
COc1ccccc1C#Cc1ccc([C@H]2[C@@H](C#N)N(C(=O)C3CCC3)[C@@H]2CO)cc1	x	0.4	u	105.7*	108.2*	1.6	95.9*

Compound activity: PubChem, Broad Institute
